The RNAGym collection of RNA variant scans (doi:10.1126/science.aae0568)
Fewer inactive variants are shown than the library holds.

B1: tRNA (parent)
chain: GUUCCGUUGGCGUAAUGGUAACGCGUCUCCCUCCUAAGGAGAAGACUGCGGGUUCGAGUCCCGUACGGAACG

Variants of: B1
Assay: yeast fitness relative to wild type (ratio to wild type); higher = fitter; tRNA-Arg(CCU), competitive growth, 37 C, YPD
Summary of the method: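 Changes in genotype frequencies gave Darwinian fitness relative to wild type. Frequencies were read by 100-nucleotide paired-end sequencing of gene amplicons before and after pooled Saccharomyces cerevisiae strains, carrying tRNA-Arg(CCU) gene variants at the native locus, were competed in YPD at 37°C for 24 hours in six replicates. A genotype was kept only with ≥ 100 starting reads, and estimates < 0.5 were set to 0.5.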

Variant | yeast fitness
C4U G25A A36C A70G | ≤ 0.5
C5A A45U C49U | 0.64
C5A C22U C30U G68U | ≤ 0.5
C4U G6A G44C A69U A70G | ≤ 0.5
C4U G6C C33A A40C G41A U59A U64A C66G | ≤ 0.5
C4U G23C A36C C55G A57U G67A | ≤ 0.5
C4U U8C A69U | 0.875
C4U G52A A70U | 0.604
C4U G23A A40C U54A U59A | ≤ 0.5
C5A A20U C31U C61U U64A | ≤ 0.5
C5A A15C C29A A42C A45G | 0.551
C4U U8A C22U | ≤ 0.5
C4U G41C G48A C61A | ≤ 0.5
C4U G17C G18C C22A C60A C66U | ≤ 0.5
C4U G9C C33G U54C | ≤ 0.5
C5A A20C C22A A36C A69C | ≤ 0.5
C4U U7A C30G C34G A40C | 0.512
C4U U32A A69U | 0.601
C5A A21U C61A C62G | ≤ 0.5
C4U G12A C46U | 0.728
C5A A21C U54G C60U | ≤ 0.5
C4U G6C U7A | ≤ 0.5
C5A A21C C30G C34U G38C C49U | ≤ 0.5
C4U U7A A36U | 0.567

Variant | yeast fitness
C4U U7A A36G | ≤ 0.5
C5A A15G G25A | 0.583
C4U G58C A69C | 0.765
C5A A15C C29A C60G | ≤ 0.5
C5A C11G C55U C61A | ≤ 0.5
C4U G9A C22G A42U | 0.546
C4U U8A U13C A57C | ≤ 0.5
C4U G18C A20C G39A | ≤ 0.5
C4U U7A C46G A65C | 0.535
C4U U47A U54C C61A | ≤ 0.5
C4U G9A C22G A42U G68C | ≤ 0.5
C4U U8A U13C A37G C46A | ≤ 0.5
C4U U26A G52C | 0.569
C5A A14C A45G | ≤ 0.5
C5A A14G C55A A70U | ≤ 0.5
C4U G48C A70U | 0.542
C4U U35G A45U | 0.583
C4U U13G C29U C34U | ≤ 0.5
C4U U7C A57U C61U | ≤ 0.5
C4U G63C | 0.782
C4U G63A | 0.894
C4U G9C A20G A45G C61A G67A | ≤ 0.5
C5A A20C C22A C24U C31U G67A | ≤ 0.5
C5A C11U C49U | ≤ 0.5

Variant | yeast fitness
C4U U8A U16C A20U C29U A45C | ≤ 0.5
C5A C22G | 0.862
C5A C22U | 0.79
C5A A14G C24A C66G | ≤ 0.5
C4U U28C A36C | ≤ 0.5
C4U U8C C27G A45C U47C C55U | ≤ 0.5
C5A C22G C27G A36U A40C C66U | ≤ 0.5
C5A C11G G41C G48C | ≤ 0.5
C4U G9C G18A A21G C24U A37C | 0.694
C5A A69C | 0.919
C5A C11U A14U C27U A36U A43G C46U | ≤ 0.5
C4U G12C C49A U64C | ≤ 0.5
C4U U8G A15U | ≤ 0.5
C5A A20C A57U | ≤ 0.5
C4U U13A | 1.1
C4U U13C | 0.884
C4U U7A U13A U32C G44C | 0.718
C5A A40G C46A | 0.773
C5A A57G C61U | ≤ 0.5
C5A C11U C31G A70U | ≤ 0.5
C5A A15U C31G G39A G58A G67A | 0.558
C4U U32A G41C A43C | ≤ 0.5
C4U G48C G67U A69C | ≤ 0.5
C4U U8C A15C G63C | ≤ 0.5

Variant | yeast fitness
C5A A21C C24A A70U | ≤ 0.5
C4U U16G A43U | 1.13
C5A C11G G41C G68U | 0.524
C5A C11G C30G A36U C60A | ≤ 0.5
C4U G44C G67A | 0.768
C4U G12A A20G C22U A57G | ≤ 0.5
C5A A15G A36G | ≤ 0.5
C4U G9A C34U A36G C55G A57U G67A | ≤ 0.5
C4U G48A U54G | ≤ 0.5
C4U G18A C22U A40C | ≤ 0.5
C5A C22A G50C | 0.738
C4U G12C A21C C29G A36G C46U G58A | ≤ 0.5
C4U U32G A57G | ≤ 0.5
C5A A14G A37G C49G C55U G56C G68A | ≤ 0.5
C5A C11G A45C | ≤ 0.5
C4U G10A C22U G44C | ≤ 0.5
C4U G48A G50A | 0.961
C4U G25C | 0.999
C4U U59G | 0.909
C4U U59A | 0.999
C4U U13C A14G | 0.587
C5A A14G A20G C30A A40U G41C C61G G63C | ≤ 0.5
C5A A14U C24U A40C | 0.564
C4U U13C G25A C60A C62U | ≤ 0.5

Variant | yeast fitness
C5A A14C C49A | ≤ 0.5
C4U G44U | 0.757
C4U G12C U28G C62G | ≤ 0.5
C5A A14G A20U A37C C49A | ≤ 0.5
C4U U47A G51C A70U | ≤ 0.5
C5A C11G G48C G67C | ≤ 0.5
C5A A14G C22G A37U | 0.683
C4U G10C C30A G50A | ≤ 0.5
C4U U8A U13C C46A C61U | ≤ 0.5
C5A A57U | 0.669
C4U G44C A69U A70G | ≤ 0.5
C4U G23A G56C A57G G68A | ≤ 0.5
C4U U13A C46U U53A | 0.633
C4U U28C A36C G51A C66A | ≤ 0.5
C4U U8C A36G G44C | 0.676
C5A A21G G23A G67C | 0.591
C4U G12C U28G C62G A70U | ≤ 0.5
C4U G18C G50A | ≤ 0.5
C5A C11A G17C A43G | ≤ 0.5
C4U G12C C29U C31U U54G A65U G67A | ≤ 0.5
C5A A20G A40G C49U | ≤ 0.5
C5A A20C C61U | ≤ 0.5
C4U G12C U54G | ≤ 0.5
C5A C22A A36U A40U | ≤ 0.5

Variant | yeast fitness
C5A C11G G25A C61A | ≤ 0.5
C4U U7A G50C | ≤ 0.5
C5A A14C U26A C34U C55G | ≤ 0.5
C4U U8C A37U A45U C49U | ≤ 0.5
C4U G10A C11G A20G C27G A65U | ≤ 0.5
C5A A15U G25A U59C | ≤ 0.5
C5A A14U C27U C49G | ≤ 0.5
C4U G12A A40U A69C | 0.56
C4U G6A U8G C31U C49A G67A | ≤ 0.5
C5A A20C A21G A65G C66U | ≤ 0.5
C5A A15U C31G G39A C49U G58A G67A | ≤ 0.5
C4U U19C C31A | ≤ 0.5
C4U G50A G67A | 0.553
C4U G50A G67C | 0.578
C5A A37G | 0.7
C4U G23C A40U A42G A45G G51C C61U | ≤ 0.5
C4U U26A | 0.86
C4U G38C A65G | 0.621
C4U U59C C61A | ≤ 0.5
C4U G12A A40U | 0.642
C4U U16A A20G C66U | ≤ 0.5
C4U U26C G44A | 0.569
C4U G50A | 0.965
C4U G52C | 0.726

Variant | yeast fitness
C4U U64A | 0.852
C4U U64G | 1.09
C5A A45C C46G G48C U64C | ≤ 0.5
C4U U7C A15C U16G A70G | ≤ 0.5
C4U G12A A20G C22U G68C | ≤ 0.5
C4U U19A | 1.04
C4U U19C | 0.927
C4U U28G C61U C62U | ≤ 0.5
C4U U8A C33U A36U | 0.545
C5A A37C G38C C55U | 0.598
C4U G41C | 0.819
C4U G9A G67A | 0.598
C4U U8C U47A | 0.601
C5A A15U U19C C31G G39A G58A G67A | ≤ 0.5
C5A C11A C24U U26C C29U C31G | ≤ 0.5
C5A A20G C49A | 0.568
C4U G23C | 0.716
C5A A14G C24G C31U A43G | ≤ 0.5
C4U U13A U59A | 0.811
C4U U7A A20G G23A U26G | ≤ 0.5
C4U U16A A37U C49U C61G A70G | ≤ 0.5
C4U G23C U47C C49A G68C | ≤ 0.5
C5A C11G G51A C62U | ≤ 0.5
